Results taken from ChEMBL document CHEMBL4196151, “Anti-inflammatory Potential of Flavonoids from the Aerial Parts of Corispermum marschallii” (J Nat Prod, 2018).

Columns and labels:
[1] = tested on: Neutrophil; experiment: Cytotoxicity against LPS-stimulated human neutrophils assessed as reduction in cell viability up to 50 uM incubated for 1 hr followed by LPS stimulation by propidium iodide staining based method
Procedure, shortened: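 Viability measured by propidium iodide staining in neutrophils (1 × 10^6/mL) cultured in RPMI 1640. Compounds at final 10, 20, 50 μM were added 1 h before LPS (100 ng/mL). Read-out by cytometry, with 0.1% Triton X-100 as positive control.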

[2] = tested on: Neutrophil; experiment: Antiinflammatory activity against f-MLP-stimulated human neutrophils assessed as reduction in ROS production incubated for 40 mins measured at intervals of 2 mins by luminol-dependent chemiluminescence assay; type: functional, cell-based
Procedure, shortened: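 Freshly isolated human neutrophils suspended in HBSS at 2.0 × 10^5/mL and incubated with compounds at final 5, 10, 20 μM, diluted from DMSO stocks. ROS release triggered by f-MLP and read by luminol-dependent chemiluminescence. Quercetin served as positive control. Data as mean ± SEM, ANOVA with Tukey post hoc test.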

[3] = tested on: Neutrophil; experiment: Antiinflammatory activity against LPS-stimulated human neutrophils assessed as reduction in IL-8 production incubated for 1 hr followed by LPS stimulation measured after 18 to 24 hrs by ELISA; type: functional, cell-based
Procedure, shortened: (§1)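 Human neutrophils isolated from buffy coat, 1.0 × 10^6/mL in RPMI 1640 with 10% FBS, 10 mM HEPES, 2 mM L-glutamine. Compounds added from 10 mM DMSO stocks at final 10, 20, 50 μM, 1 h before LPS (100 ng/mL). Culture at 37 °C, 5% CO2. Supernatants taken after 18 h by centrifugation and cytokine measured by ELISA. Quercetin positive control; mean ± SEM, ANOVA with Tukey.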

[4] = tested on: Neutrophil; experiment: Antiinflammatory activity against LPS-stimulated human neutrophils assessed as reduction in TNFalpha production incubated for 1 hr followed by LPS stimulation measured after 18 to 24 hrs by ELISA; type: functional, cell-based; procedure, shortened: as §1

IC50 [2] [µM]	IC50 [3] [µM]	IC50 [4] [µM]	Structure (SMILES)	Activity [1]
38.5	51.9	16.3	COc1cc(-c2oc3cc(O)c(OC)c(O)c3c(=O)c2O[C@@H]2O[C@H](CO)[C@H](O)[C@H](O)[C@H]2O)ccc1O	Non-Toxic
36.6	46.7	23.2	COc1cc(/C=C/C(=O)OC[C@H]2O[C@@H](Oc3cc4oc(-c5ccc(O)c(O)c5)c(O[C@@H]5O[C@H](CO)[C@H](O)[C@H](O)[C@H]5O)c(=O)c4c(O)c3OC)[C@H](O)[C@@H](O)[C@@H]2O)ccc1O	Non-Toxic
5.4	24.5	9.7	COc1c(O)cc2oc(-c3ccc(O)c(O)c3)c(O[C@@H]3O[C@H](CO)[C@H](O)[C@H](O)[C@H]3O[C@@H]3OC[C@](O)(CO[C@@H]4OC[C@H](O)[C@H](O)[C@H]4O)[C@H]3O)c(=O)c2c1O	Non-Toxic
7.1	7.2	12.8	COc1c(O)cc2oc(-c3ccc(O)c(O)c3)c(O[C@@H]3O[C@H](CO)[C@H](O)[C@H](O)[C@H]3O[C@@H]3OC[C@](O)(CO)[C@H]3O)c(=O)c2c1O	Non-Toxic
5.7	28.9	9.3	COc1c(O)cc2oc(-c3ccc(O)c(O)c3)c(O[C@@H]3O[C@H](CO[C@@H]4O[C@H](CO)[C@@H](O)[C@H](O)[C@H]4O)[C@H](O)[C@H](O)[C@H]3O)c(=O)c2c1O	Non-Toxic
5.7	25.5	–	COc1c(O)cc2oc(-c3ccc(O)c(O)c3)c(O[C@@H]3O[C@H](CO[C@@H]4OC[C@H](O)[C@H](O)[C@H]4O)[C@H](O)[C@H](O)[C@H]3O)c(=O)c2c1O	Non-Toxic
6	–	20.7	COc1cc(/C=C/C(=O)OC[C@H]2O[C@@H](Oc3cc4oc(-c5ccc(O)c(OC)c5)c(O[C@@H]5O[C@H](CO)[C@H](O)[C@H](O)[C@H]5O)c(=O)c4c(O)c3OC)[C@H](O)[C@@H](O)[C@@H]2O)ccc1O	Non-Toxic
26.9	66	–	COc1c(O[C@@H]2O[C@H](CO)[C@@H](O)[C@H](O)[C@H]2O)cc2oc(-c3ccc(O)c(O)c3)c(O[C@@H]3O[C@H](CO)[C@H](O)[C@H](O)[C@H]3O)c(=O)c2c1O	Non-Toxic
31.5	25.7	16.3	COc1cc(-c2oc3cc(O[C@@H]4O[C@H](CO)[C@@H](O)[C@H](O)[C@H]4O)c(OC)c(O)c3c(=O)c2O[C@@H]2O[C@H](CO)[C@H](O)[C@H](O)[C@H]2O)ccc1O	Non-Toxic
15.4	18.1	11.7	COc1c(O)cc2oc(-c3ccc(O)cc3)c(O[C@@H]3O[C@H](CO)[C@H](O)[C@H](O)[C@H]3O)c(=O)c2c1O	–
3.4	8	7.7	COc1c(O)cc2oc(-c3ccc(O)c(O)c3)c(O[C@@H]3O[C@H](CO)[C@H](O)[C@H](O)[C@H]3O)c(=O)c2c1O	–

Structure (SMILES)	IC50 [2] [µM]	IC50 [3] [µM]	IC50 [4] [µM]	Activity [1]
O=c1c(O)c(-c2ccc(O)c(O)c2)oc2cc(O)cc(O)c12 [QUERCETIN]	4.4	33	20.4	–
